In the library only some 1% were active in any assay of this set; here they are far more common.
Yeast eIF2B: eIF2B (yeast) activity modulation | AID 688 | inhibition, % at 25 µM (by protocol) | 27,000 compounds, 0.91% hits | S. cerevisiae eIF2B-epsilon R284H, GCN4-lacZ luminescence;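 active = mutant luminescence inhibited past about 50% while wild type luminescence and mutant growth stay under set limits, limit read from the data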
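Assay system: yeast eIF2B-epsilon R284H mutant carrying GCN4–beta-galactosidase fusion / Buffer or medium: YPD / Incubation: 16 h growth with compound at 30 °C, 90 min Beta-Glo step / Detection: Beta-Glo luminescence after Z-buffer lysis, growth by 595 nm absorbance / Read-out: % inhibition of reporter signal and growth versus controls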
Yeast tox: Compounds toxic to wild-type S. cerevisiae growth. A595 turbidity, 16 h. growth inhibition, % at 25 µM (by protocol). 30,000 compounds, 0.3% hits;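 active = mutant and wild-type yeast strains alike exhibit over 30% growth inhibition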;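 also: 0% = untreated cell controls and 100% = YPD media blanks without cells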
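Incubation: 16 h growth with compound, 30 °C; Material: S. cerevisiae wild-type or eIF2Bepsilon-R284H mutant strain; Signal: turbidity measured as absorbance at 595 nm; Medium: YPD yeast growth medium; Measure: growth inhibition (%) versus cell controls and blanks; Doses: 25 µM single dose.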
* marks the source's active call; other numbers are inactive results; ? = inconclusive; . = no result shown.

SMILES	Yeast eIF2B	Yeast tox
CCc1ccc2c(c1)C1(NN=C(c3ccc(C)cc3)S1)C(=O)N2 (stereo unspecified)	60*	.
O=C(C1CC1)N1CCc2cc(S(=O)(=O)N(CCO)Cc3ccccc3)ccc21	-20	8
COc1ccc(C2Oc3ccccc3N2C(C)=O)cc1 (stereo unspecified)	0	-34
Cc1ccc(O)c(-c2cc(-c3cccc(F)c3)n[nH]2)c1	.	51*
Cc1cccc(N2C(=O)C3C4C=CC(C4)C3C2=O)c1 (stereo unspecified)	57*	-6
COc1ccc(CNc2cc(C)nc3ncnn23)c(OC)c1	17	8
CC(=O)c1cccc(-n2nnnc2SCC(=O)Nc2ccccc2N2CCCCC2)c1	19	7
CCCCN(CC)CCCNC(=O)CC1Oc2ccccc2NC1=O (stereo unspecified)	3	29
CC(CC(=O)Nc1nc2ccccc2[nH]1)c1ccccc1 (stereo unspecified)	1	14
O=S(=O)(/C=C/c1ccccc1)N1CCN(c2cccc(Cl)c2)CC1	16	29
COc1ccc(OC)c(N/C(C)=C/C(=O)c2ccc(C)o2)c1	56*	-2
O=S(=O)(NCCc1ccccc1F)c1cccc(S(=O)(=O)N2CCOCC2)c1	-24	-6
COc1ccccc1CNC(=O)CN(c1ccc(C)cc1)S(=O)(=O)c1c(C)nn(C)c1C	51*	7
CCCCSc1nc2sc3c(c2c(=O)[nH]1)CCC3	16	-20
O=C(c1ccccc1)N1CCN(C(=O)c2ccncc2)CC1	51*	16
CCOc1cc(-c2nc(-c3cc(OC)c(OC)c(OC)c3)no2)cc(OCC)c1OCC	4	-16
CCC(=O)Nc1ccc(NC(=O)c2cc3ccccc3o2)cc1	19	18
COCC(=O)Nc1ccc(S(=O)(=O)Nc2cc(C)nc(C)n2)cc1	.	34
COCC(=O)NC(c1ccccc1)c1ccccc1	62*	9
COc1ccc(C2=CSC3=NCCN23)cc1F	65*	7
C=CCc1cccc(CNc2nc3ccccc3n2C(C)C)c1O	63*	15
Cc1ccc(C)c(N(C)S(=O)(=O)c2cccc3nsnc23)c1	3	0
O=C(CSc1nnnn1-c1cccnc1)NCc1cccs1	12	-21
O=C1Cc2cccc3cccc1c23	21	-5
CCCOc1ccc(N2C(=O)CC(SC(=NC)Nc3ccc(F)cc3)C2=O)cc1 (stereo unspecified)	10	-16
SMILES	Yeast eIF2B	Yeast tox
CC1CN(C(=O)c2cc3c(=O)n4ccccc4nc3s2)CC(C)O1 (stereo unspecified)	43	-4
C/C(N)=C(/C#N)C(=O)CSc1nnc(Cc2ccccc2F)n1N	17	5
COc1ccc(CCC(=O)N2CC(C)OC(C)C2)cc1 (stereo unspecified)	17	4
Fc1ccc(Nc2nc(Oc3ccc4c(c3)OCO4)nc(N3CCOCC3)n2)c(F)c1	57*	-67
Cc1cccc(-c2nnc(NC(=O)c3ccc(Cl)cc3)o2)c1	17	57*
COc1cc(S(=O)(=O)N2CCN=C2c2ccccc2)ccc1F	-20	?
COc1ccc(C(=O)NC(C)c2nnc(SCC(=O)Nc3nc4ccccc4s3)n2C)cc1 (stereo unspecified)	-3	.
COc1ccc(S(=O)(=O)N2CCC(C(=O)N3CCc4ccccc4C3)CC2)cc1Cl	22	14
c1ccc(Oc2nc(Oc3ccccc3)nc(N3CCOCC3)n2)cc1	27	2
CCOC(=O)CSc1nc2sc3c(c2c(=O)[nH]1)CCCC3	50*	-44
CC(CCc1ccccc1)NC(=O)c1cncc(Br)c1 (stereo unspecified)	26	14
Cc1c(C(=O)N2CCCC2)sc(NC(=O)c2ccc(Cl)cc2)c1C#N	71*	7
